Experimental data gathered from unrelated publications.
Each line is one published result; the experiments were not run side by side.
Target: Tyrosine-protein kinase FRK (FRK, Homo sapiens, UniProt P42685)

`Cc1sc(C(=O)NC2COC2)cc1-n1cc(NC(=O)Nc2c(F)cccc2Cl)cn1` has a remaining activity of 87.3% (enzyme activity, inhibitor; 10 µM).
`Cc1cnc(NC2CCOCC2)nc1-n1cnc(C(=O)NC(CN)c2cc(F)cc(Cl)c2)c1` (stereo not shown) gave a remaining activity of 98% (enzyme activity, inhibitor, radiometric; 1 µM).
The remaining binding of `Cc1c(C(=O)O)cc(-c2ccc(C3CCNCC3)cc2)c2ccc(-c3ccc(C(F)(F)F)cc3)cc12` is reported as 100% (cell-free assay, competition with immobilised ligand; 1 µM).
The inhibition of `COc1cc2ncnc(Nc3ccc(Oc4ccccc4)cc3C)c2cc1OC` is reported as 63% (enzyme activity, inhibitor; 1 µM).
`CC(=O)N1CCC(c2ccc(C(=O)NC3=NCCN3)cc2C(F)(F)F)CC1` gave a remaining binding of 97% (cell-free assay, competition with immobilised ligand; 1 µM).
`CNC(=O)c1cc2c(Oc3ccc(NC(=O)C4(C(=O)Nc5ccc(F)cc5)CC4)cc3)ccnc2cc1OC` gave an inhibition of 99% (enzyme activity, inhibitor, radiometric; 1 µM).
With `Cc1ccc(C(=O)Nc2ccc(CN3CCN(C)CC3)c(C(F)(F)F)c2)cc1C#Cc1cnc2cccnn12` the remaining activity was 16% (enzyme activity, inhibitor; 23.5 nM).
For `CC1=C(C#N)[C@@H](c2ccc3[nH]nc(C)c3c2)C(C#N)=C(c2ccc(Cl)cc2)N1`, the remaining binding was 100% (cell-free assay, competition with immobilised ligand; 1 µM).
`CCCOc1ccc(OC)c(F)c1C(=O)c1ccc(C(=O)N[C@@H]2CNC[C@H]2NC(=O)c2ccc3[nH]ncc3c2)cc1` gave a remaining activity of 96% (enzyme activity, inhibitor; 10 µM).
With `O=C1Nc2ccc(Cl)cc2C1=Cc1cc(Cl)c(O)c(Cl)c1` the remaining signal was 70.3% (cell-free assay; 0.5 µM).
For `CN1CC(Oc2cnc(C#N)cc2-c2ccn3nc(NC(=O)C4CC4)cc3c2)C1`, the inhibition was 0% (enzyme activity, inhibitor; 1 µM).
`CN([C@@H]1CCc2c(CC(=O)O)c3cc(S(C)(=O)=O)ccc3n2C1)S(=O)(=O)c1ccc(F)cc1` gave a remaining binding of 100% (cell-free assay, competition with immobilised ligand; 1 µM).
For `CC(C)(C)c1nc(-c2cccc(NS(=O)(=O)c3c(F)cccc3F)c2F)c(-c2ccnc(N)n2)s1`, the remaining activity was 111% (enzyme activity, inhibitor, radiometric; 1 µM).
The activity vs control of `Cc1cc(NC(=O)c2cccc3cc(-c4cccc5[nH]nc(N)c45)ccc23)ccc1F` is reported as 67% (enzyme activity, inhibitor; 0.1 µM).
For `CCN(CC)CCNC(=O)c1c(C)[nH]c(/C=C2\C(=O)Nc3ccc(F)cc32)c1C`, the inhibition was 47% (enzyme activity, inhibitor; 0.3 µM).
With `O=C(Nc1cnn(-c2csc(C(=O)NC3COC3)c2)c1)Nc1ccccc1Cl` the remaining activity was 97.4% (enzyme activity, inhibitor; 5 µM).
With `COc1cc2c(Nc3ccc(Br)cc3F)ncnc2cc1OCC1CCN(C)CC1` the remaining signal was 79.5% (cell-free assay; 0.5 µM).
`Nc1ncnc2occ(-c3ccc(NC(=O)Nc4cc(C(F)(F)F)ccc4F)cc3)c12` gave a remaining signal of 0.15% (cell-free assay, inhibitor; 20 µM).
`C[C@@]1(Cc2ccc(C#N)cc2)C(=O)N(c2cc(Cl)cc(Cl)c2)c2ncc(C(=O)NC3(c4nc(C5CCC5)no4)CC3)n21` has a remaining binding of 81% (cell-free assay, competition with immobilised ligand; 1 µM).
`O=C1NC(=O)c2cc(Nc3ccc(F)cc3)c(Nc3ccc(F)cc3)cc21` gave a remaining signal of 97.2% (cell-free assay; 0.5 µM).
For `C[C@H](NC(=O)c1cnc2n1[C@](C)(Cc1ccc(C#N)cc1)C(=O)N2c1cc(Cl)c(F)c(Cl)c1)C(=O)NC1(c2ccccn2)CC1`, the remaining binding was 68% (cell-free assay, competition with immobilised ligand; 1 µM).
`O=c1cc(-c2cccc3c2Sc2ccccc2S3)oc(N2CCOCC2)c1` gave a remaining activity of 99.5% (enzyme activity, inhibitor; 0.5 µM).
